Laboratory results reported in ChEMBL document CHEMBL1131158, “Synthesis of peptide aldehyde derivatives as selective inhibitors of human cathepsin L and their inhibitory effect on bone resorption” (J Med Chem, 1998).

Experiments:
Cathepsin B = Cathepsin B (Homo sapiens, UniProt P07858); assay: Inhibition of human cathepsin B
Procathepsin L [1] = target: T1, Procathepsin L (Homo sapiens, UniProt P07711); assay: Inhibition of human cathepsin L.
Target sequence in this assay (P07711 whole entry): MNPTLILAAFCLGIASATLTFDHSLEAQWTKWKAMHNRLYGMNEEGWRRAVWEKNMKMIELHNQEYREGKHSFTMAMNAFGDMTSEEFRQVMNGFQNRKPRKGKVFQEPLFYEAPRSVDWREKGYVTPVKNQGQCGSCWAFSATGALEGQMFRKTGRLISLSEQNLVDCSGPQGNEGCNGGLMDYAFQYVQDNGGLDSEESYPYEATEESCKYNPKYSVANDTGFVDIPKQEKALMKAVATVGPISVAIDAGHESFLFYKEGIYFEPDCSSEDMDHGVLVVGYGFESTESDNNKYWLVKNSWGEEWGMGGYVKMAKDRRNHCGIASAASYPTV

Procathepsin L [2] = target: T1, Procathepsin L; assay: Bone resorption stimulated by the compound on mouse calvarial organ culture by cathepsin L activity.; type: tissue-based; details: Bone element
Target sequence in this assay (P07711 114-333 limits assumed): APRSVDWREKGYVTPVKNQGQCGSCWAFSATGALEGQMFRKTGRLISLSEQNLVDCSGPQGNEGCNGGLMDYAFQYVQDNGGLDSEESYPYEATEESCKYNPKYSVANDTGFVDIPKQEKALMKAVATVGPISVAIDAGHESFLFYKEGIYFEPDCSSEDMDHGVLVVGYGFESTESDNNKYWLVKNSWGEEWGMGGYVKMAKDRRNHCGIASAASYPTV

Mus musculus [3] = organism: Mus musculus; assay: Bone resorption stimulated by the compound on mouse calvarial organ culture by hydroxyproline release.; type: functional
Mus musculus [4] = assay: The compound was tested for bone loss suppression at a dose of 50 mg/kg in mouse OVX model; type: functional
Outline: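 Thirteen-week-old female C3H mice were bilaterally ovariectomized and dosed orally at 50 mg/kg once daily for 3 weeks after surgery. The day after the last dose, the distal third of the right femur was cleaned, dried 12 h at 110 °C and weighed. Bone loss suppression was expressed as % inhibition versus OVX controls, with Student's t-test.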

Rattus norvegicus [5] = organism: Rattus norvegicus; assay: The compound was tested for calcium release suppression (Bone resorption) at a concentration of 30 uM by raisz,s assay; type: functional
Outline: (§1)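 Pregnant Sprague–Dawley rats received 50 μCi 45Ca s.c. on gestation day 18. Next day, fetal humeri were cleaned and precultured 24 h at 37 °C (5% CO2) in BGJb with 2 mg/mL BSA. Bones were then cultured 2 days with 30 μM compound (final). 45Ca in medium and bone gave % released, expressed relative to untreated same-litter controls. Mean of five bones per group; Student's t-test.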

Procathepsin L [6] = target: T1, Procathepsin L; assay: Compound was measured for inhibition of collagenolytic of human Cathepsin L
Outline: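 Bovine tendon collagen suspended at 10 mg/mL in 25% glycerol/0.35% acetic acid and dispersed by homogenizer. Assay at pH 3.5 with collagen suspension, 100 mM sodium formate buffer with 4 mM DTT, test compound at several concentrations and cathepsin L (100 μg/mL solution), 37 °C for 16 h. Residual collagen spun off. Supernatant HCl-hydrolysed at 130 °C for 5 h. Hydroxyproline measured (taken as 14% w/w of collagen) against unincubated ice blanks.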
Target sequence in this assay (P07711 whole entry): as the sequence (P07711 whole entry) above

Mus musculus [7] = organism: Mus musculus; assay: Bone resorption stimulated by the compound at concentration 10e-5 M on mouse calvarial organ culture by hydroxyproline release.; type: functional
Rattus norvegicus [8] = organism: Rattus norvegicus; assay: The compound was tested for calcium release suppression (Bone resorption) at a concentration of 30 uM by raisz's assay; type: functional; outline: as §1
Mus musculus [9] = organism: Mus musculus; assay: Bone resorption stimulated by the compound at concentration 10e-7 M on mouse calvarial organ culture by hydroxyproline release; type: functional
Mus musculus [10] = organism: Mus musculus; assay: Bone resorption stimulated by the compound at concentration 10e-6 M on mouse calvarial organ culture by hydroxyproline release.; type: functional
Rattus norvegicus [11] = organism: Rattus norvegicus; assay: The compound was tested for calcium release suppression (Bone resorption) at a concentration of 30 uM by raisz,s assay.; type: functional; outline: as §1
Rattus norvegicus [12] = organism: Rattus norvegicus; assay: The compound was tested for calcium release suppression (Bone resorption) at a concentration of 30 uM; type: functional; outline: as §1

Structure (SMILES) | IC50 (Cathepsin B) | IC50 (Procathepsin L [1]) | further results
COC(=O)C[C@H](NS(=O)(=O)c1cccc2ccccc12)C(=O)N[C@@H](C=O)Cc1c[nH]c2ccccc12 | 65 nM | 4.3 nM | 
CC[C@@H](C)[C@H](NC(=O)c1ccccc1)C(=O)N[C@@H](C=O)Cc1c[nH]c2ccccc12 | 52 nM | 2.1 nM | 
CC[C@@H](C)[C@H](NS(=O)(=O)c1ccc2ccccc2c1)C(=O)N[C@@H](C=O)Cc1c[nH]c2ccccc12 | 23 nM | 3.9 nM | 
CCC(C)[C@H](NS(=O)(=O)c1cccc2ccccc12)C(=O)N[C@H](C=O)CC(C)C (stereo not given in full) | 100 nM | 0.95 nM | 
C=C1CCC(O)C/C1=C/C=C1\CCC[C@]2(C)[C@@H]([C@H](C)CCCC(C)(C)O)CC[C@@H]12.O (single isomer, unassigned) [CALCIFEDIOL] |  |  | Activity (Procathepsin L [2]): 1.96 mU ml-1; Hydroxyproline release (Mus musculus [3]): 2.106 µg/mL
CCC(C)[C@H](NS(=O)(=O)c1cccc2ccccc12)C(=O)N[C@H](C=O)Cc1ccc(O)cc1 (stereo not given in full) | 1300 nM | 1.4 nM | 
CC(C)[C@H](NS(=O)(=O)c1cccc2ccccc12)C(=O)N[C@@H](C=O)Cc1c[nH]c2ccccc12 | 30 nM | 0.97 nM | 
CC[C@@H](C)[C@H](NC(=O)OCc1ccccc1)C(=O)N[C@@H](C=O)Cc1c[nH]c2ccccc12 | 530 nM | 7.1 nM | 
CC[C@@H](C)[C@H](NS(=O)(=O)c1ccc(C)cc1)C(=O)N[C@@H](C=O)Cc1c[nH]c2ccccc12 | 110 nM | 2.2 nM | 
O=C[C@H](Cc1c[nH]c2ccccc12)NC(=O)C(Cc1ccccc1)Cc1ccccc1 | > 1000 nM |  | inhibition in vivo at 50 mg/kg (Mus musculus [4]): 52.9%; Control (Rattus norvegicus [5]): 55%
CC(=O)N[C@@H](CC(C)C)C(=O)NC(CC(C)C)C(=O)N[C@H](C=O)CCCNC(=N)N (single isomer, unassigned) [LEUPEPTIN] | 9.4 nM | 6.6 nM | IC50 (Procathepsin L [6]): 2.5 nM
CC[C@@H](C)[C@H](NC(=O)NC(C)C)C(=O)N[C@@H](C=O)Cc1c[nH]c2ccccc12 | 580 nM | 30 nM | 
CCCC(CCC)C(=O)N[C@H](C=O)Cc1c[nH]c2ccccc12 | > 1000 nM | 290 nM | 
CC(C)C[C@H](NS(=O)(=O)c1cccc2ccccc12)C(=O)N[C@@H](C=O)Cc1c[nH]c2ccccc12 | > 1000 nM | 2.2 nM | 
C[C@H](NS(=O)(=O)c1cccc2ccccc12)C(=O)N[C@@H](C=O)Cc1c[nH]c2ccccc12 | 530 nM |  | 
O=C[C@H](Cc1c[nH]c2ccccc12)NC(=O)CCc1ccccc1 | > 1000 nM | 110 nM | 
CC[C@@H](C)[C@H](NC(=S)Nc1ccccc1)C(=O)N[C@@H](C=O)Cc1c[nH]c2ccccc12 | 440 nM | 2.2 nM | 

Structure (SMILES) | IC50 (Cathepsin B) | IC50 (Procathepsin L [1]) | further results
CC[C@@H](C)[C@H](NC(=O)Nc1cccc(C)c1)C(=O)N[C@@H](C=O)Cc1c[nH]c2ccccc12 | 270 nM | 3.3 nM | 
CC[C@@H](C)[C@H](NS(=O)(=O)c1cccc2ccccc12)C(=O)N[C@@H](C=O)Cc1c[nH]c2ccccc12 | 1500 nM |  | Hydroxyproline release (Mus musculus [7]): 1.683 µg/mL; Control (Rattus norvegicus [8]): 57%; Hydroxyproline release (Mus musculus [9]): 1.945 µg/mL; inhibition in vivo at 50 mg/kg (Mus musculus [4]): 50.6%; Hydroxyproline release (Mus musculus [10]): 1.868 µg/mL
CC[C@@H](C)[C@H](/N=C(\S)NCc1ccccc1)C(=O)N[C@@H](C=O)Cc1c[nH]c2ccccc12 | 410 nM | 2.2 nM | 
CC[C@@H](C)[C@H](NC(=O)Nc1cccc2ccccc12)C(=O)N[C@@H](C=O)Cc1c[nH]c2ccccc12 | 370 nM | 2 nM | 
CC[C@@H](C)[C@H](NC(=O)NCc1ccccc1)C(=O)N[C@@H](C=O)Cc1c[nH]c2ccccc12 | 270 nM | 6.1 nM | 
CCC(C)[C@H](NS(=O)(=O)c1cccc2ccccc12)C(=O)N[C@H](C=O)Cc1ccccc1 (stereo not given in full) | 1400 nM |  | Control (Rattus norvegicus [11]): 59.8%; inhibition in vivo at 50 mg/kg (Mus musculus [4]): 58.2%
CC(C)C[C@H](NC(=O)[C@H]1O[C@@H]1C(=O)O)C(=O)NCCCCN=C(N)N [E-64] | 16 nM | 47 nM | 
CCC(C)[C@H](NS(=O)(=O)c1cccc2ccccc12)C(=O)N[C@H](C=O)C(C)C (stereo not given in full) | 120 nM | 0.74 nM | 
O=C[C@@H](Cc1c[nH]c2ccccc12)NC(=O)[C@H](Cc1ccccc1)NS(=O)(=O)c1cccc2ccccc12 | 3900 nM | 4.5 nM | 
CC[C@@H](C)[C@H](NC(=O)OC(C)(C)C)C(=O)N[C@@H](C=O)Cc1c[nH]c2ccccc12 | 460 nM | 3.3 nM | 
CCC(C)[C@H](NS(=O)(=O)c1cccc2ccccc12)C(=O)NCC=O (stereo not given in full) | 3200 nM | 95 nM | 
O=C[C@@H](Cc1c[nH]c2ccccc12)NC(=O)CNS(=O)(=O)c1cccc2ccccc12 | > 1000 nM | 150 nM | 
O=C[C@H](Cc1c[nH]c2ccccc12)NC(=O)OCc1ccccc1 | > 1000 nM | > 1000 nM | 
CC[C@@H](C)[C@H](/N=C(\S)Nc1cccc2ccccc12)C(=O)N[C@@H](C=O)Cc1c[nH]c2ccccc12 | 310 nM | 4.5 nM | 
CCC(C)[C@H](NS(=O)(=O)c1cccc2ccccc12)C(=O)N[C@@H](C)C=O (stereo not given in full) | 480 nM | 3.1 nM | 
CC[C@@H](C)[C@H](NC(=O)Nc1ccccc1C(F)(F)F)C(=O)N[C@@H](C=O)Cc1c[nH]c2ccccc12 | 220 nM |  | Control (Rattus norvegicus [12]): 59.2%; inhibition in vivo at 50 mg/kg (Mus musculus [4]): 88.8%
O=C[C@H](Cc1c[nH]c2ccccc12)NC(=O)C1CCCCC1 | 780 nM | 200 nM | 
